Experimental data pooled from the literature.
Protocols differ between the studies behind these lines.
Target: Serine/threonine-protein kinase N1 (PKN1, Homo sapiens, UniProt Q16512)

| Compound | effect on | mode | method | concentration | quantity | value |
| --- | --- | --- | --- | --- | --- | --- |
| Cn1c2c(c3ccc(Cl)c(Cl)c31)C(C#N)C1(CCCC1)NC2=O (centres unmarked) | thermal stability |  | DSF | 10 µM | ΔTm | -0.5 °C |
| COc1cc2ncn(-c3cc(OCc4ccccc4C(F)(F)F)c(C(N)=O)s3)c2cc1OC | enzyme activity | inhibitor |  | 1 µM | activity vs control | 56% |
| COc1cc2ncnc(Nc3ccc(Oc4ccccc4)c(C)c3C)c2cc1OC | enzyme activity | inhibitor |  | 1 µM | inhibition | 4% |
| c1ccc(N2CCN(Cc3nc4ccccc4[nH]3)CC2)nc1 | binding |  | competition with immobilised ligand | 1 µM | remaining binding | 88% |
| C[C@@H]1CN(CC(=O)Nc2ccc3c(c2)Cc2cccc(-c4cc(=O)cc(N5CCOCC5)o4)c2S3)C[C@H](C)O1 | enzyme activity | inhibitor |  | 1 µM | activity vs control | 79% |
| CS(=O)(=O)Nc1cccc(-c2csc(NC(=O)CSc3nc4nccnc4c(=O)n3CCc3ccccc3)n2)c1 | enzyme activity | inhibitor |  | 10 µM | inhibition | -5% |
| Oc1ccc(-c2nc(-c3ccncc3)c(-c3ccc(F)cc3)[nH]2)cc1 | cell-free assay |  |  | 0.5 µM | remaining signal | 78.9% |
| Cc1ccc2c(=O)c3ccccc3n(CCCN)c2c1C.O=C(O)/C=C\C(=O)O | enzyme activity | inhibitor |  | 1 µM | activity vs control | 64% |
| CN(C)C1CCN(CC#Cc2nn(C3CCCC3)c3nc(NCc4ccccc4)ncc23)C1 (centres unmarked) | enzyme activity | inhibitor | FRET | 1 µM | inhibition | 1% |
| CC(=O)N1CCC(c2ccc(C(=O)NC3=NCCN3)cc2C(F)(F)F)CC1 | cell-free assay |  | competition with immobilised ligand | 1 µM | remaining binding | 100% |
| CO[C@@H](C)Cn1c(=O)n(C)c2cnc3ccc(-c4cncc(C(C)(C)O)c4)cc3c21 | enzyme activity | inhibitor |  | 1 µM | activity vs control | 94% |
| CCC(=O)N[C@H]1CC[C@@H](C(=O)N(C)c2ccc(-c3nc4ccccc4o3)cc2)C1 | cell-free assay |  | competition with immobilised ligand | 1 µM | remaining binding | 83% |
| C=CCn1c(=O)c2cnc(Nc3ccc(N4CCN(C)CC4)cc3)nc2n1-c1cccc(C(C)(C)O)n1 | enzyme activity | inhibitor |  | 1 µM | activity vs control | 60% |
| CC(C)(C)c1nc(-c2cccc(NS(=O)(=O)c3c(F)cccc3F)c2F)c(-c2ccnc(N)n2)s1 | enzyme activity | inhibitor | radiometric | 1 µM | remaining activity | 101% |
| O=C1Nc2ccc(Cl)cc2C1=Cc1cc(Cl)c(O)c(Cl)c1 | cell-free assay |  |  | 0.5 µM | remaining signal | 93% |
| Cc1nc(C2CCN(C(=O)c3ccc(OC(F)(F)F)cc3N)CC2)c2ncc(N3CCN(C)CC3)cc2n1 | cell-free assay |  | competition with immobilised ligand | 1 µM | remaining binding | 100% |
| CC(=O)c1c(C)c2cnc(Nc3ccc(N4CCNCC4)cn3)nc2n(C2CCCC2)c1=O.Cl | enzyme activity | inhibitor |  | 1 µM | activity vs control | 96% |
| O=C1NC(c2ccccn2)Sc2ccccc21 (centres unmarked) | cell-free assay |  | competition with immobilised ligand | 1 µM | remaining binding | 60% |
| CC1(C)NC(=O)c2[nH]c3c(Cl)c(Cl)ccc3c2C1C#N (centres unmarked) | thermal stability |  | DSF | 10 µM | ΔTm | 0.4 °C |
| CS(=O)(=O)NCC[C@H](NC(=O)c1cncc2c1cnn2-c1ccc(F)cc1)c1ccnc(S(C)(=O)=O)c1 | cell-free assay |  | competition with immobilised ligand | 1 µM | remaining binding | 100% |
| COc1ccc(-c2cc3nccn3c(Nc3ncccc3C(N)=O)n2)cc1OC.Cl | enzyme activity | inhibitor |  | 1 µM | activity vs control | 50% |
| CS(=O)(=O)N1CCCC(NC(=O)[C@H](CCC2CCCCC2)NC(=O)c2ccc(CNc3ncnc4c3nnn4-c3ccccc3)cc2)C1 (some centres unmarked) | cell-free assay |  | competition with immobilised ligand | 0.1 µM | remaining binding | 98% |
| CCCCNc1ncc2c(-c3ccc(F)cc3)nn(C[C@H]3CC[C@H](N)CC3)c2n1 | target engagement in cells | inhibitor | chemoproteomics | 20 mM | inhibition | -43.3% |
